According to ChEMBL document CHEMBL4359903, “1,2,4-Oxadiazole derivatives targeting EGFR and c-Met degradation in TKI resistant NSCLC” (Eur J Med Chem, 2019):
Calls of active or inactive are those of the source.

Tests used:
[1] = molecular target: Hepatocyte growth factor receptor (Homo sapiens) (UniProt P08581); test: Effect on c-Met degradation in human NCI-H1975 cells harboring EGFR L858R/T790M double assessed as reduction in c-Met expression at 0.2 to 0.6 uM incubated for 48 hrs by RT-PCR analysis; type: cell-based
Procedure, shortened: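 Total RNA extracted with TRIzol from H1975 and A549 cells treated at 0.2–0.6 µM. EGFR and c-Met mRNA assessed by RT-PCR.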

[2] = tested on: Epidermal growth factor receptor (Homo sapiens), P00533 [L858R,T790M]; test: Induction of EGFR L858R/T790M double mutant degradation in human NCI-H1975 cells assessed as reduction in EGFR expression at 0.2 to 0.6 uM incubated for 48 hrs by Western blot analysis; type: cell-based
Procedure, shortened: (§1)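 After 48 h treatment, cells were scraped and lysed in 1% SDS, 50 mM Tris-HCl pH 8.0, 10 mM EDTA with protease and phosphatase inhibitors. Lysates sonicated, protein measured by BCA, equal amounts run on SDS-PAGE and blotted to nitrocellulose. Primary antibodies (EGFR, c-Met, S473-Akt, Akt, GAPDH) used at 1:1000 overnight at 4 °C, HRP secondaries at 1:5000, ECL detection.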

[3] = tested on: Epidermal growth factor receptor (Homo sapiens), P00533 [G719A,T790M]; test: Induction of EGFR G719A/T790M mutant degradation in human CL97 cells assessed as reduction in EGFR expression at 0.2 to 0.6 uM incubated for 48 hrs by Western blot analysis; type: cell-based; procedure, shortened: as §1
[4] = Antiproliferative activity against human CL68 cells harbouring EGFR delE746-A750/T790M mutant assessed as reduction in cell viability incubated for 48 hrs by MTT assay; type: functional, cell-based
Procedure, shortened: (§2)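 Cells seeded at 5000 per well in 10% FBS and left overnight, then exposed to agent or DMSO in 5% FBS for 48 h. MTT added for 1 h, dye dissolved in DMSO, absorbance read at 570 nm. Viability given as percent of vehicle control. At least three independent experiments, means ± SD.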

NCI-H1975 [5] = test: Antiproliferative activity against human NCI-H1975 cells harbouring EGFR L858R/T790M double mutant assessed as reduction in cell viability incubated for 72 hrs by MTT assay; type: functional, cell-based; conditions: NCI-H1975, 72 h
[6] = tested on: Epidermal growth factor receptor (Homo sapiens), P00533 [G719A,T790M]; test: Induction of EGFR G719A/T790M mutant degradation in human CL97 cells assessed as reduction in Akt phosphorylation at 0.4 to 0.8 uM incubated for 48 hrs by Western blot analysis; type: cell-based; procedure, shortened: as §1
NCI-H1975 [7] = test: Antitumor activity against human NCI-H1975 cells harbouring EGFR L858R/T790M double mutant xenografted in athymic Nude-Foxn1nu BALB/c mouse assessed as reduction in c-Met expression in tumor lysates administered once daily via oral gavage for 20 days measured on day 20 by Western blot analysis; type: functional; conditions: Neoplasm, Lysate
Procedure, shortened: (§3)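 H1975 xenografts in nude mice gavaged daily for 20 days with vehicle, 50 or 150 mg/kg. At study end mice were killed by CO2, and tumor lysates from four representative tumors per group were immunoblotted for EGFR and c-Met. Band intensities quantified by densitometry.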

[8] = molecular target: Epidermal growth factor receptor (Homo sapiens) (UniProt P00533); test: Induction of EGFR degradation in human MDA-MB-231 cells assessed as reduction in EGFR expression incubated for 48 hrs by immunoblot analysis; type: cell-based; procedure, shortened: as §1
[9] = tested on: Epidermal growth factor receptor (Homo sapiens), P00533 [L858R,T790M]; test: Induction of EGFR L858R/T790M double mutant degradation in human NCI-H1975 cells assessed as reduction in Akt phosphorylation at 0.2 to 0.6 uM incubated for 48 hrs by Western blot analysis; type: cell-based; procedure, shortened: as §1
CL97 [10] = test: Antiproliferative activity against human CL97 cells harbouring EGFR G719A/T790M mutant assessed as reduction in cell viability incubated for 48 hrs by MTT assay; type: functional, cell-based; conditions: CL97, 48 h; procedure, shortened: as §2
[11] = Toxicity in athymic Nude-Foxn1nu BALB/c mouse xenografted with human NCI-H1975 cells harbouring EGFR L858R/T790M double mutant assessed as body weight loss at 50 to 150 mg/kg, po administered once daily via gavage for 20 days measured twice a week; type: organism-based; conditions: in vivo, 480 h
Procedure, shortened: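 Female Balb/c nude mice, 5 weeks old, injected subcutaneously in the right flank with 10^6 H1975 cells in 0.1 ml. Randomized at about 50 mm3, n = 8 per group. Gavaged once daily for 20 days with vehicle (10% DMSO/0.1% Tween 80/0.5% methylcellulose in sterile water) or 50 or 150 mg/kg. Calipers, V = width² × length × 0.52; volume and body weight twice weekly; Student's t-test.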

CL97 [12] = test: Cell cycle arrest in human CL97 cells harbouring EGFR G719A/T790M mutant assessed as increase in cells accumulation at G2/M phase at 0.4 to 0.8 uM incubated for 48 hrs by propidium iodide based flow cytometry; type: functional
Procedure, shortened: (§4)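 Cells plated at 3 × 10^5 per 6-cm dish and left overnight, then treated for 24 h and 48 h. Pellets fixed in 70% ethanol and stained with 40 µg/ml propidium iodide plus 20 µg/ml RNase A, 30 min on ice in the dark. DNA content read on a FACSCalibur flow cytometer.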

[13] = molecular target: Epidermal growth factor receptor (Homo sapiens) (UniProt P00533); test: Induction of EGFR degradation in wild type human A549 cells assessed as reduction in EGFR expression 0.2 to 0.6 uM incubated for 48 hrs by Western blot analysis; type: cell-based; procedure, shortened: as §1
NCI-H1975 [14] = test: Antitumor activity against human NCI-H1975 cells harbouring EGFR L858R/T790M double mutant xenografted in athymic Nude-Foxn1nu BALB/c mouse assessed as reduction in EGFR expression in tumor lysates administered once daily via oral gavage for 20 days measured on day 20 by Western blot analysis; type: functional; conditions: Neoplasm, Lysate; procedure, shortened: as §3
A549 = test: Antiproliferative activity against wild type human A549 cells assessed as reduction in cell viability incubated for 48 hrs by MTT assay; type: functional, cell-based; conditions: A549, 48 h; procedure, shortened: as §2
[15] = molecular target: Epidermal growth factor receptor (Homo sapiens) (UniProt P00533); test: Inhibition of EGFR in wild type human A549 cells assessed as reduction in Akt phosphorylation at 0.2 to 0.6 uM incubated for 48 hrs by Western blot analysis; type: cell-based; procedure, shortened: as §1
PC-9 = test: Cell cycle arrest in human PC9 cells harbouring EGFR delE746-A750 […] assessed as increase in cells accumulation at G2/M phase at 0.4 to 0.8 uM incubated for 48 hrs by propidium iodide based flow cytometry; type: functional; procedure, shortened: as §4
[16] = molecular target: Hepatocyte growth factor receptor (Homo sapiens) (UniProt P08581); test: Induction of c-MET degradation in human CL97 cells harbouring EGFR G719A/T790M assessed as reduction in c-Met expression at 0.2 to 0.6 uM incubated for 48 hrs by Western blot analysis; type: cell-based; procedure, shortened: as §1
[17] = tested on: Epidermal growth factor receptor (Homo sapiens), P00533 [UNDEFINED MUTATION]; test: Induction of EGFR E746-A750 deletion mutant degradation in human PC9 cells assessed as reduction in Akt phosphorylation at 0.4 to 0.8 uM incubated for 48 hrs by Western blot analysis; type: cell-based; conditions: 0.2 to 0.6 uM, in the assay text read “0.2 to 0.6 uM” for “0.4 to 0.8 uM”; procedure, shortened: as §1
[18] = tested on: Epidermal growth factor receptor (Homo sapiens), P00533 [UNDEFINED MUTATION]; test: Induction of EGFR E746-A750 deletion mutant degradation in human PC9 cells assessed as reduction in EGFR expression at 0.2 to 0.6 uM incubated for 48 hrs by Western blot analysis; type: cell-based; procedure, shortened: as §1

Sequence of Hepatocyte growth factor receptor (Homo sapiens) (P08581 whole entry): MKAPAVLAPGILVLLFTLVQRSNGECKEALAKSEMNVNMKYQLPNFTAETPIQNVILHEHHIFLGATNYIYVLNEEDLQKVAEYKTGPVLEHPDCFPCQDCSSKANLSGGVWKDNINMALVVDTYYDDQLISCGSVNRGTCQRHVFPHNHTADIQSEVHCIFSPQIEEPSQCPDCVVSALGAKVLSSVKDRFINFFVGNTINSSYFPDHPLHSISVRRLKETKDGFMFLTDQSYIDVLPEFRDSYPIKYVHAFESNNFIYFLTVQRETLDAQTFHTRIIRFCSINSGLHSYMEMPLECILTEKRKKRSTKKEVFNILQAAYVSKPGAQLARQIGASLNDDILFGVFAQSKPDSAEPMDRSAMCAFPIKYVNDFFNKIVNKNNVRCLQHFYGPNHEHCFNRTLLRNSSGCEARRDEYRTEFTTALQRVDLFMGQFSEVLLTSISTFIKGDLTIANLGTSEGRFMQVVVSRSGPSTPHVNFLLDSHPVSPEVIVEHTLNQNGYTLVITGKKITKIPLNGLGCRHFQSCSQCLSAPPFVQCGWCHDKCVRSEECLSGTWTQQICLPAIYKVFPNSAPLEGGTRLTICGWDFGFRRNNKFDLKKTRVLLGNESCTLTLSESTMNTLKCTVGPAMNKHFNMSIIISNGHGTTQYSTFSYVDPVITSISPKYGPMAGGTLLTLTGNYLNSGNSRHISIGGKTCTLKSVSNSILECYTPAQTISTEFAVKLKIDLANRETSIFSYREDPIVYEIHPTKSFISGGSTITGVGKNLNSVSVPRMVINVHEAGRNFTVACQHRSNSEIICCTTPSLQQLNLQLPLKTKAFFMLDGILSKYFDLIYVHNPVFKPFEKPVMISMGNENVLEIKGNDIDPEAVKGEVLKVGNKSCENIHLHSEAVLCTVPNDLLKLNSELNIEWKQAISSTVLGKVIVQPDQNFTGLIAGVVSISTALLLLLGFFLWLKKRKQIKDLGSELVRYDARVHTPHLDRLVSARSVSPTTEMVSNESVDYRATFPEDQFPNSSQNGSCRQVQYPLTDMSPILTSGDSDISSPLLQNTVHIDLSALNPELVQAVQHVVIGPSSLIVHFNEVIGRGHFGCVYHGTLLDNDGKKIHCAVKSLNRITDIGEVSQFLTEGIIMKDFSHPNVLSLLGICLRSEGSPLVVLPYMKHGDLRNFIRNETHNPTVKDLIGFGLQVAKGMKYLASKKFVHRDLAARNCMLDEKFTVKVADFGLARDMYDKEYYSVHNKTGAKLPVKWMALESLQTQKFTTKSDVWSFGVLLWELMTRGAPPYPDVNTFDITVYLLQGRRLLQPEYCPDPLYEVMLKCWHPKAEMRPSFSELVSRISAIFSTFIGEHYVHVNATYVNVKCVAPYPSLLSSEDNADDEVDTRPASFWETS

O=C(Nc1cccc(-c2nc(-c3ccc(NC(=O)c4cccnc4)cc3Cl)no2)c1)Nc1ccc(NC(=O)C2CC2)c(C(F)(F)F)c1
600 nM: IC50 (CL97 [10])
Non-Toxic: Activity [11]
inactive: Activity [1]
300 nM: IC50 (NCI-H1975 [5]) | IC50 (A549)
active: Activity [2] | Activity [3] | Activity [6] | Activity (NCI-H1975 [7]) Dose-dependent effect | Activity [8] | Activity [9] | Activity (CL97 [12]) | Activity [13] | Activity (NCI-H1975 [14]) Dose-dependent effect | Activity [15] | Activity (PC-9) | Activity [16] | Activity [17] | Activity [18]
500 nM: IC50 [4]
